Test [1] deals with HCT-116. The experiment in a line: Cytotoxicity against human HCT116 cells assessed as cell growth inhibition after 3 days by MTT assay. Format: functional, cell-based. As to conditions: HCT-116, 72 h. In short, it runs like this: (§1)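 Cells grown in RPMI-1640 with 10% FBS, penicillin 100 U/mL and streptomycin, 37 °C, 5% CO2. Exponential-phase cells seeded at 5 × 10⁴–1 × 10⁵ cells/mL, grown overnight, then treated with DMSO-predissolved compounds for 3 days. Medium replaced by MTT for 4 h at 37 °C; formazan dissolved in SDS/DMF/water/acetic acid buffer (pH 4.7); absorbance read at 570 nm. At least three independent experiments.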
A general note: Formazan colour is commonly taken as a measure of viable cells.

A further test deals with HepG2. The test is described as follows: Cytotoxicity against human HepG2 cells assessed as cell growth inhibition after 3 days by MTT assay. Format: functional, cell-based. As to conditions: HepG2, 72 h. The method, boiled down: as §1
Another test relates to A549. The experiment in a line: Cytotoxicity against human A549 cells assessed as cell growth inhibition after 3 days by MTT assay. Format: functional, cell-based. As to conditions: A549, 72 h. The method, boiled down: as §1
The target of test [2] is DNA topoisomerase 2-alpha (Homo sapiens) (UniProt P11388). The test is described as follows: Inhibition human topoisomerase 2 kDNA decatenation activity at 200 uM.
Test [3] has as its system HCT-116. The test is described as follows: Cell cycle arrest in human HCT116 cells assessed as accumulation at G2/M phase at 2.5 uM after 24 hrs using propidium iodide by fluorescence flow cytometry. Format: functional. The method, boiled down:
(§2)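 HCT-116 cells incubated 24 h with test agent at […], stained with propidium iodide; DNA content analysed by fluorescence flow cytometry to give percentage of cells per cell-cycle phase. Values are means of at least three independent experiments.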

Test [4] relates to HCT-116. The test is described as follows: Cell cycle arrest in human HCT116 cells assessed as accumulation at sub G1 phase at 2.5 uM after 24 hrs using propidium iodide by fluorescence flow cytometry. It is filed as functional. The method, boiled down: as §2
Test [5] has as its system HCT-116. The experiment in a line: Cell cycle arrest in human HCT116 cells assessed as accumulation at G1 phase at 5 uM after 24 hrs using propidium iodide by fluorescence flow cytometry. It is filed as functional. The method, boiled down:
as §2
A general note: Flow cytometry measures light scatter and fluorescence of single cells or particles in a stream.

The test system of test [6] is HCT-116. The experiment in a line: Cell cycle arrest in human HCT116 cells assessed as accumulation at S phase at 5 uM after 24 hrs using propidium iodide by fluorescence flow cytometry. Format: functional. In short, it runs like this: as §2
Test [7] deals with HCT-116. The test is described as follows: Cell cycle arrest in human HCT116 cells assessed as accumulation at G2/M phase at 5 uM after 24 hrs using propidium iodide by fluorescence flow cytometry. Format: functional. The method, boiled down: as §2
Test [8] relates to HCT-116. The experiment in a line: Cell cycle arrest in human HCT116 cells assessed as accumulation at sub G1 phase at 5 uM after 24 hrs using propidium iodide by fluorescence flow cytometry. It is filed as functional. In short, it runs like this: as §2
In test [9] the test system is HCT-116. The test is described as follows: Cell cycle arrest in human HCT116 cells assessed as accumulation at G1 phase at 10 uM after 24 hrs using propidium iodide by fluorescence flow cytometry. Format: functional. The method, boiled down:
as §2

In test [10] the test system is HCT-116. The test is described as follows: Cell cycle arrest in human HCT116 cells assessed as accumulation at S phase at 10 uM after 24 hrs using propidium iodide by fluorescence flow cytometry. Format: functional. In short, it runs like this:
as §2

Test [11] concerns HCT-116. The experiment in a line: Cell cycle arrest in human HCT116 cells assessed as accumulation at G2/M phase at 10 uM after 24 hrs using propidium iodide by fluorescence flow cytometry. Format: functional. In short, it runs like this:
as §2

Test [12] deals with HCT-116. The experiment in a line: Cell cycle arrest in human HCT116 cells assessed as accumulation at sub G1 phase at 10 uM after 24 hrs using propidium iodide by fluorescence flow cytometry. It is filed as functional. The method, boiled down: as §2
Test [13] concerns HCT-116. The experiment in a line: Cell cycle arrest in human HCT116 cells assessed as accumulation at G1 phase at 1.25 uM after 24 hrs using propidium iodide by fluorescence flow cytometry. It is filed as functional. The method, boiled down: as §2
The test system of test [14] is HCT-116. The experiment in a line: Cell cycle arrest in human HCT116 cells assessed as accumulation at S phase at 1.25 uM after 24 hrs using propidium iodide by fluorescence flow cytometry. It is filed as functional. In short, it runs like this:
as §2

In test [15] the test system is HCT-116. The experiment in a line: Cell cycle arrest in human HCT116 cells assessed as accumulation at G2/M phase at 1.25 uM after 24 hrs using propidium iodide by fluorescence flow cytometry. It is filed as functional. In short, it runs like this:
as §2

For test [16], the system named is HCT-116. The test is described as follows: Cell cycle arrest in human HCT116 cells assessed as accumulation at sub G1 phase at 1.25 uM after 24 hrs using propidium iodide by fluorescence flow cytometry. Format: functional. In short, it runs like this: as §2
For test [17], the system named is HCT-116. The test is described as follows: Cell cycle arrest in human HCT116 cells assessed as accumulation at G1 phase at 2.5 uM after 24 hrs using propidium iodide by fluorescence flow cytometry. It is filed as functional. The method, boiled down:
as §2

The subject of test [18] is HCT-116. The test is described as follows: Cell cycle arrest in human HCT116 cells assessed as accumulation at S phase at 2.5 uM after 24 hrs using propidium iodide by fluorescence flow cytometry. Format: functional. The method, boiled down: as §2

Calls of active or inactive are those of the source. The rule behind the calls is not given here.

DNA topoisomerase 2-alpha (Homo sapiens), sequence (P11388 whole entry): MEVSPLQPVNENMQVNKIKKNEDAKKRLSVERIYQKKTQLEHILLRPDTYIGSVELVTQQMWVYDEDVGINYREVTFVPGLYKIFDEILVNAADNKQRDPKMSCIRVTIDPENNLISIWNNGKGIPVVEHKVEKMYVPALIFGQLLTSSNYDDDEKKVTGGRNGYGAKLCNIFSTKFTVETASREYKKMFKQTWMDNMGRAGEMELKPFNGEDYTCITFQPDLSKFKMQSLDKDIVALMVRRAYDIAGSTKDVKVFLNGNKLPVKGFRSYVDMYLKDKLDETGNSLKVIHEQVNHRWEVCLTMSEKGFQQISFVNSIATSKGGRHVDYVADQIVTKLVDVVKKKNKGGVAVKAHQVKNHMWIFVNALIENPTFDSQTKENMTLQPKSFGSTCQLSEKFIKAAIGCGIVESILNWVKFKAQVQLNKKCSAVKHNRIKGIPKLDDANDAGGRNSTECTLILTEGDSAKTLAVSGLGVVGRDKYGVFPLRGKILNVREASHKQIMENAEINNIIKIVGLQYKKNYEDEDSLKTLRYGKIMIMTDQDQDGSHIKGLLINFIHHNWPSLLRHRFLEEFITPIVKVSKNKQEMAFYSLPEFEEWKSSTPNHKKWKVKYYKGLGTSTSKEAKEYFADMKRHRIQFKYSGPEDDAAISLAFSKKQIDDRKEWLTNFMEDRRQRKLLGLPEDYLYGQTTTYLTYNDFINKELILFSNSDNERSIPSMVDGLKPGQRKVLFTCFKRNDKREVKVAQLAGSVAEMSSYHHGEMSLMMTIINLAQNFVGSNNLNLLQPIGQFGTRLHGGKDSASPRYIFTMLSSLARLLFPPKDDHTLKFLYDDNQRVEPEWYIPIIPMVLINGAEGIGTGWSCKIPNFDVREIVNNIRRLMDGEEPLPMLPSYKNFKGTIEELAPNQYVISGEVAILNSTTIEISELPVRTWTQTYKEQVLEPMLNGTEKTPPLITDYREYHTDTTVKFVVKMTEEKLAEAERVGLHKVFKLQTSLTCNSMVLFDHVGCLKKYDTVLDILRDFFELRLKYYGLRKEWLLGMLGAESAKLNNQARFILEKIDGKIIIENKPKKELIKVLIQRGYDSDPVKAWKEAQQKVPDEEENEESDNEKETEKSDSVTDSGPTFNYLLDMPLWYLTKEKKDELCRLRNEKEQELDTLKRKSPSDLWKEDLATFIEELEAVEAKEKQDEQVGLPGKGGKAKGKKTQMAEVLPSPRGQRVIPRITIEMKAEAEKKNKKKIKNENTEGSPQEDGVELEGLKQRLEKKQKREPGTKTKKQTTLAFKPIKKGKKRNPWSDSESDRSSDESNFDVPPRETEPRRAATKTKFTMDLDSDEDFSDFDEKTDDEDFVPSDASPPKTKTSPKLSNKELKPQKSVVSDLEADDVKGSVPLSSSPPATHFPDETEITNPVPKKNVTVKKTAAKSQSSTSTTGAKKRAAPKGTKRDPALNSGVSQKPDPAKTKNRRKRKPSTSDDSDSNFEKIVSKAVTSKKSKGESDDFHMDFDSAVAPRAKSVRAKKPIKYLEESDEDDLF

The IC50 is the point on the concentration scale where inhibition reaches its midpoint. For the molecule `COc1cc([C@@H]2c3cc4c(cc3[C@@H](O[C@@H]3O[C@@H]5CO[C@@H](C)O[C@H]5[C@H](O)[C@H]3O)[C@H]3COC(=O)[C@H]23)OCO4)cc(OC)c1O` [ETOPOSIDE], the IC50 in the test on HCT-116 [1] was 13.5 µM; in the test on HepG2, 4.9 µM; in the test with A549, 21.4 µM.
Turning to `COc1cc([C@@H]2c3cc4c(cc3[C@@H](NC(=S)NC(=O)c3ccc(Cl)cc3)[C@H]3COC(=O)[C@H]23)OCO4)cc(OC)c1O`, the IC50 with HCT-116 [1] came out at 7.2 µM; in the test on HepG2 it was 7.6 µM; with A549, 11.5 µM.
As for `COc1cc([C@@H]2c3cc4c(cc3[C@@H](NC(=S)NC(=O)c3cccc5ccccc35)[C@H]3COC(=O)[C@H]23)OCO4)cc(OC)c1O`, the results for the IC50 in the test with HCT-116 [1], in the test on HepG2 and with A549 were 2.2 µM, 18.7 µM and 6 µM, respectively. For the same molecule, the inhibition entry in [2] was “Active”.
`COc1cc([C@@H]2c3cc4c(cc3[C@@H](NC(=S)NC(=O)c3cccc(C)c3)[C@H]3COC(=O)[C@H]23)OCO4)cc(OC)c1O`: the IC50 was 5.5 µM in the test with HCT-116 [1], 4.6 µM in the test with HepG2 and 13.3 µM in the test on A549.
Consider `COc1cc([C@@H]2c3cc4c(cc3[C@@H](NC(=S)NC(=O)c3ccccc3Br)[C@H]3COC(=O)[C@H]23)OCO4)cc(OC)c1O`, for which the figures for the IC50 in the test on HCT-116 [1], with HepG2 and in the test on A549 were 6.2 µM, 5.1 µM and 11.4 µM, respectively.
For `COc1cc([C@@H]2c3cc4c(cc3[C@@H](NC(=S)NC(=O)c3cccc(Cl)c3)[C@H]3COC(=O)[C@H]23)OCO4)cc(OC)c1O`, in that order: 6.8 µM, 7.6 µM and 17.9 µM.
For `COc1cc([C@@H]2c3cc4c(cc3[C@@H](NC(=S)NC(=O)c3ccccc3)[C@H]3COC(=O)[C@H]23)OCO4)cc(OC)c1O`, the Activity in the test on HCT-116 [3] was 93.11%; with HCT-116 [4], 0%; in the test on HCT-116 [5], 4.23%; in the test with HCT-116 [6], 0%; in the test on HCT-116 [7] it was 95.77%; with HCT-116 [8] it was 0%. Further, the Activity with HCT-116 [9] is on record as 3.55%; with HCT-116 [10], 0%; in the test on HCT-116 [11], 96.45%; with HCT-116 [12], 0%; in the test with HCT-116 [13], 48.6%; with HCT-116 [14], 8.74%. The Activity with HCT-116 [15] is recorded as 42.66%; in the test on HCT-116 [16], 0%; in the test with HCT-116 [17], 1.8%; in the test with HCT-116 [18] it was 5.09%. Moreover, the results for the IC50 in the test with HCT-116 [1], in the test on HepG2 and in the test with A549 were 6.3 µM, 6.1 µM and 9.8 µM, respectively. Besides, the inhibition entry in test [2] was “Active”.
For `COc1cc([C@@H]2c3cc4c(cc3[C@@H](NC(=S)NC(=O)c3ccc(F)cc3)[C@H]3COC(=O)[C@H]23)OCO4)cc(OC)c1O`, the half-maximal inhibitory concentration (IC50) in the test on HCT-116 [1] amounted to 6.8 µM; in the test with HepG2 it was 8.3 µM; in the test on A549, 10.8 µM.
Turning to `COc1cc([C@@H]2c3cc4c(cc3[C@@H](NC(=S)NC(=O)c3ccccc3C)[C@H]3COC(=O)[C@H]23)OCO4)cc(OC)c1O`, the IC50 in the test with HCT-116 [1] was determined as 4.7 µM; in the test on HepG2 it was 5.2 µM; in the test on A549 it was 12.2 µM.
The corresponding values for `COc1cc([C@@H]2c3cc4c(cc3[C@@H](NC(=S)NC(=O)c3ccccc3Cl)[C@H]3COC(=O)[C@H]23)OCO4)cc(OC)c1O` are 7.7 µM, 7.7 µM and 10.3 µM.
For `COc1cc([C@@H]2c3cc4c(cc3[C@@H](N)[C@H]3COC(=O)[C@H]23)OCO4)cc(OC)c1O`, in that order: 2.1 µM, 1.5 µM and 5.2 µM.
The corresponding values for `COc1cc([C@@H]2c3cc4c(cc3[C@@H](NC(=S)NC(=O)c3ccc(C)cc3)[C@H]3COC(=O)[C@H]23)OCO4)cc(OC)c1O` are 6.8 µM, 3 µM and 11.3 µM.
In the case of `COc1cc([C@@H]2c3cc4c(cc3[C@@H](NC(=S)NC(=O)c3ccccc3I)[C@H]3COC(=O)[C@H]23)OCO4)cc(OC)c1O`, the IC50 with HCT-116 [1] amounted to 6.7 µM; in the test with HepG2 it was 6.7 µM; with A549 it was 15.1 µM. Further, in [2], the inhibition result is “Active”.

The values above are taken from ChEMBL document CHEMBL1687881, “Synthesis and evaluation of aroylthiourea derivatives of 4-β-amino-4'-O-demethyl-4-desoxypodophyllotoxin as novel topoisomerase II inhibitors” (Eur J Med Chem, 2011).
